This is a sample that favours compounds with a hit; in the whole collection about 5.7% have one here.
T cruzi repl: inhibitors of intracellular T. cruzi growth, primary screen, luminescence, NIH3T3 host cells. T. cruzi beta-gal in NIH3T3, 90 h. inhibition, % (no concentration beside the values). 1.4% of 300,000 active. AID 1885, 2009;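 active means mean inhibition across valid replicates above about 55%, limit read from the data; inconclusive means mean below that limit but half or more replicates reach it; inactive means mean below it, under half of replicates reach it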;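 further: signal also drops with host cell toxicity which is not excluded here; 0% = plate median of DMSO wells and 100% = zero luminescence signal; higher percent means less beta-gal luminescence so fewer parasites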
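Material: NIH/3T3 host cells with β-galactosidase reporter T. cruzi; Input: 5,000 host fibroblasts per well; Medium: DMEM, 2% fetal bovine serum; Compound: 50 nL DMSO compound solution per well; Schedule: 3 h host attachment, then at least 90 h co-culture; Detection: luminescent β-galactosidase signal after 60 min lysis.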
Calb FLC: C. albicans growth inhibition with fluconazole, primary screen, CaCi-2 strain, Alamar Blue fluorescence; C. albicans CaCi-2 + fluconazole, 48 h; growth inhibition, % (concentration not given with the values); 0.57% of 300,000 active; AID 1979, 2009;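 active means growth inhibition above about 58% in most replicates, limit read from the data, passing the limit was not always enough; inconclusive means exactly half the replicates above a set limit; inactive means most replicates below a set limit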;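 further: all wells also contain fluconazole at 8 µg/ml as a sub-toxic cotreatment; 0% = median of DMSO wells and 100% = median of geldanamycin control wells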
CSC inhib: cancer stem cell viability inhibitors, primary screen, luminescence. cancer stem cell-like cells viability. inhibition, % at 7.5 µM. 1.1% of 300,000 active; in the data active means inhibition above about 75%; inconclusive means no clear call, values can overlap the other calls; tested in HMLE shEcad cells
Mdm2 MdmX PPI: inhibitors of human Mdm2-MdmX association, primary screen, cell-based, luminescence, split luciferase, SaOS-2, uHTS; Protein Mdm4 (Homo sapiens) + E3 ubiquitin-protein ligase Mdm2 (Homo sapiens), …; SaOS-2 split-luciferase Mdm2/MdmX complementation; inhibition, % at 8 µM; 3% of 330,000 active; AID 485346, 2010;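 active means inhibition of at least 50% at 8 µM in the primary screen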
SKKanGAS inh: S. pyogenes SKKanGAS growth inhibitors in kanamycin, primary screen, streptokinase expression inhibitor project, SKKanGAS strain, BacTiter-Glo luminescence. inhibition, % at 7.5 µM. AID 1662, 2009. 1.3% of 300,000 active. 6 h;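 active means mean replicate score, as percent of positive control median, at least 50; inconclusive means mean below 50 but one replicate at or above 50; inactive means mean and every replicate below 50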;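 further: strain carries kanamycin resistance gene driven by streptokinase promoter and grows in 40 µg/ml kanamycin; loss of luminescence reflects streptokinase promoter inhibition or plain growth inhibition; 0% = median of DMSO wells and 100% = positive control at its reference dose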
Beta cell apopt: inhibitors of cytokine-induced beta cell apoptosis, primary screen, luminescence; INS-1E cytokine-induced death, ATP luminescence, 48 h; percent of positive-control rescue, neutral wells zero; protection from apoptosis, % (no concentration beside the values); 0.8% of 300,000 active;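 active means Every replicate reaches about 75%, or at least half do and their mean reaches it too, limit read from the data; inconclusive means At least half of replicates reach the limit but their mean does not; inactive means Under half of replicates reach the limit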;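 further: 0% = cytokine-treated negative control wells and 100% = positive control rescue; higher means more ATP so stronger rescue from cytokine killing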
* = called active by the depositor.

CCNC(=O)/C(C#N)=C/c1c(N2CCN(Cc3ccc4c(c3)OCO4)CC2)nc2c(C)cccn2c1=O was read as T cruzi repl 35.4, Calb FLC 13.3, CSC inhib -2.3, SKKanGAS inh -0.2 and Beta cell apopt -8.6.
CN(C)CCN(C(=O)c1ccc(S(=O)(=O)N(C)C)cc1)c1nc2cc3c(cc2s1)OCCO3 was read as T cruzi repl 60.7*, Calb FLC -8.9, CSC inhib -29.6, Mdm2 MdmX PPI -18.5, SKKanGAS inh 4.9 and Beta cell apopt -8.0.
For O=C(NCCc1ccccc1)c1c(O)c2ccccc2[nH]c1=O the results were T cruzi repl 15.4, Calb FLC -3.6, CSC inhib 12.3, Mdm2 MdmX PPI 13.6 and SKKanGAS inh 1.1.
Screening COc1cc(C(C)=O)ccc1OCC(=O)Nc1cc(C)on1 returned CSC inhib -3.3, Mdm2 MdmX PPI -11.4 and Beta cell apopt -1.7.
For CC(=O)NC1=NC(=O)/C(=C/c2cc(C)n(-c3ccc(NC(C)=O)cc3)c2C)S1 the results were T cruzi repl -19.1, Calb FLC -4.6, Mdm2 MdmX PPI -8.3, SKKanGAS inh 78.8* and Beta cell apopt 2.6.
Screening CCCCCCn1c(=O)[nH]c2nc3cc(N)ccc3nc2c1=O returned T cruzi repl -1.3, Calb FLC -129.6, CSC inhib 81.8*, SKKanGAS inh 24.6 and Beta cell apopt -12.9.
For Cc1cc(C(=O)N/N=C/c2cc(Br)ccc2OC(=O)c2ccc(Br)cc2)n[nH]1 the results were T cruzi repl 20.9, Calb FLC -6.3, CSC inhib -21.9, Mdm2 MdmX PPI 44.9, SKKanGAS inh 9.3 and Beta cell apopt 91.1*.
COc1ccc(C2(NC(C)=O)CCN(C(=O)c3cccs3)CC2)cc1 was read as T cruzi repl -9.3, Calb FLC -8.1, CSC inhib -9.7, Mdm2 MdmX PPI -8.1, SKKanGAS inh -18.9 and Beta cell apopt -3.3.
Screening CCOc1cc(/C=C2\SC(=N)N(c3nccs3)C2=O)ccc1OCCN1CCOCC1 returned T cruzi repl -2.6, Calb FLC -1.9, CSC inhib 34.1, Mdm2 MdmX PPI 39.2, SKKanGAS inh 80.3* and Beta cell apopt 32.0.
O=C(NCC1CCCN1S(=O)(=O)c1cccs1)c1cccc(Cl)c1 (configuration not stated) was read as T cruzi repl 16.4, Calb FLC 0.4, CSC inhib -6.8, Mdm2 MdmX PPI 20.3 and SKKanGAS inh -0.9.
CCOc1cc(/C=N/NC(=O)c2cccnc2)ccc1OCC(N)=O was read as Calb FLC 107.0*, CSC inhib -15.0, Mdm2 MdmX PPI -1.2 and Beta cell apopt 0.5.
For COc1cc([N+](=O)[O-])cc(/C=N/NC(=O)C(O)(c2ccccc2)c2ccccc2)c1O the results were T cruzi repl -8.4, Calb FLC -9.8, CSC inhib 13.2, Mdm2 MdmX PPI 27.4 and SKKanGAS inh 98.5*.
Screening CCC(=O)N(C(=O)CC)N1CCN(c2ccncc2S(=O)(=O)N2CCCCC2)CC1 returned T cruzi repl 17.0, Calb FLC -1.0, CSC inhib -2.7, Mdm2 MdmX PPI 14.5, SKKanGAS inh 0.6 and Beta cell apopt 4.4.
`CSc1ccc(CNCC2CCCO2)cc1` (configuration not stated) gave T cruzi repl 11.1, Calb FLC 6.6, CSC inhib -20.0, Mdm2 MdmX PPI 3.4, SKKanGAS inh -1.9 and Beta cell apopt -9.1.
`COc1ccc(C(CC(=O)Nc2cc(OC)cc(OC)c2)n2cccc2)cc1` (configuration not stated) gave T cruzi repl 56.0*, Calb FLC 17.7, CSC inhib 7.0, Mdm2 MdmX PPI 3.6, SKKanGAS inh 12.5 and Beta cell apopt -1.2.

High-throughput results from PubChem.
